In the library only some 3% were active in any assay of this set; here they are far more common.
SR-BI uptake up = SR-BI HDL lipid transfer activation. AID 504775. CHO ldlA[mSR-BI] cells, DiI-HDL uptake fluorescence, 3 h; 100 = double the neutral-control signal. activation, % at 12.5 µM. 320,000 tested, 0.096% active;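 active means mean replicate activation of at least 60% and every replicate at or above 60%; inconclusive means mean or all-replicate condition met, but not both; inactive means mean below 60% and not all replicates reaching 60%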;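 further: 0% = median plate neutral-control signal and 100% = twice that signal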
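Test system: SR-BI-overexpressing, LDLR-lacking CHO cells. Measured by: DiI fluorescence, bottom read. Medium: Ham's F12 with 0.5% BSA, HEPES 25 mM, pH 7.4. Timing: 3 h uptake period with compound, 37 °C.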
DNA FID counter = counter-screen for HCV NS3 helicase inhibitors: DNA intercalator displacement; AID 1845; DNA fluorescent intercalator displacement, fluorescence; 290,000 tested, 0.17% active; inhibition, % at 7.9 µM; in the data active means inhibition above about 37%;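 further: 0% = vehicle and 100% = reference compound; higher means more ethidium bromide displaced from hairpin DNA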
SR-BI HDL uptake = blocks mouse SR-BI lipid uptake from DiI-HDL | Q61009 | ldlA[mSR-BI] CHO cells, DiI-HDL uptake fluorescence, 3 h | inhibition, % at 12.5 µM | 320,000 tested, 0.96% active | AID 488896;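 active means mean replicate inhibition of at least 70% and a set share of replicates each scoring 70 or more; inconclusive means meets just one of the two criteria; inactive means fails both criteria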;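 further: 0% = median of neutral control wells and 100% = median of positive control wells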
Kir21 inh = inhibitors of mouse Kir2.1 inward-rectifier potassium channel | P35561 | HEK293-Kir2.1, FluxOR thallium flux fluorescence; hits give low values | B-score at 10 µM | 310,000 tested, 0.85% active;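 active means fluorescence ratio B-score at or below minus 3 SD of library scores, with starting-brightness B-score within 2 SD, cut at about -4.2 in these data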;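 further: channel flux triggered by added potassium and thallium sulfate stimulus; B-score of peak minus minimum fluorescence over baseline after thallium stimulus; more negative B-score means stronger Kir2.1 block with less thallium influx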
TMEM16A act = activates or potentiates the mouse TMEM16A chloride channel. Q8BHY3. HEK293 TMEM16A/YFP-H148Q/I152L, iodide quench fluorescence; hits give low values. B-score at 10 µM. 340,000 tested, 0.3% active. AID 623877;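 active means fluorescence-ratio B-score plate-corrected deviation score at least 3 library SD below zero, with starting fluorescence score within 5 deviations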;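 further: channel opened by trigger with iodide after compound preincubation; score built on the fluorescence ratio of max minus min over baseline; more negative score means more quench and so TMEM16A activation or potentiation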
ANO1 block = inhibitors of mouse TMEM16A calcium-activated chloride channel; normalized B-score (activity score, 25-100; higher = stronger inhibition) at 10 µM; 310,000 tested, 1.2% active; Q8BHY3; HEK293 TMEM16A/YFP iodide influx fluorescence, ionomycin;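 active means ratio plate-corrected score three or more library SD toward inhibition, starting fluorescence score within five deviations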;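 further: score derived from kinetic fluorescence span divided by baseline fluorescence per well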
The depositor's hits bear a star; i = inactive; ? = inconclusive; . = not tested or not shown.

SMILES	SR-BI uptake up	DNA FID counter	SR-BI HDL uptake	Kir21 inh	TMEM16A act	ANO1 block
C=CCc1cc(Cl)ccc1OCCOCCNCCOC	-6	21	6	-5.9*	i	i
NC(=S)NN=C1C2CC3CC(C2)CC1C3	-79	3	79*	-2	i	i
COc1cccc(CNC(=O)Cn2nc(C)c([N+](=O)[O-])c2C)c1	-5	1	5	-1.8	i	i
CCOC(=O)C1=C(COC(=O)/C=C/c2ccc(OCC)c(OC)c2)NC(=O)NC1C (configuration not stated)	-83	.	83*	-0.52	i	i
Cc1ccc(-n2cccn2)c(CN2CCCC(C(=O)c3sccc3C)C2)c1 (configuration not stated)	-16	8	16	-4.5*	i	i
Cn1c(=O)cc(SCC(=O)NCCC2=CCCCC2)c2ccccc21	9	-32	-9	-5.5*	i	i
CC(NC(=O)CSc1nc2c(c(C(F)(F)F)n1)CCc1ccccc1-2)c1ccccc1 (configuration not stated)	29	0	-29	-1.4	i	100*
CC(C)CC(=O)Nc1ccc(S(=O)(=O)Nc2nccs2)cc1	65*	-6	-65	0.91	i	i
CC(C)OCCCN1C(=O)c2[nH]nc(-c3ccccc3O)c2C1c1cccc(Cl)c1 (configuration not stated)	-72	-31	72*	0.09	i	i
O=C(COC(=O)CSc1ccc([N+](=O)[O-])cc1)NCc1ccco1	7	.	-7	-0.29	i	i
O=C(Nc1cccc(-c2ccc(N3CCOCC3)nn2)c1)c1ccc([N+](=O)[O-])cc1	-63	.	63	2.2	i	i
CC(=O)C(Cc1ccccc1)NC(=O)CN1c2cccc3cccc(c23)S1(=O)=O (configuration not stated)	8	.	-8	.	-9.8*	.
O=C(Nc1nc2ccccc2n1CCN1CCCCC1)C1CCCCC1	-3	-3	3	-0.17	i	25*
O=c1[nH][nH]c2cc([N+](=O)[O-])ccc12	3	.	-3	.	i	.
CN1CCC(OC(=O)c2ccccc2)CC1	14	-9	-14	0.23	i	i
COc1cc(C(=O)NC2CCCCC2)ccc1OCc1ccc(Cl)cc1Cl	-76	-2	76*	-0.65	i	i
O=C(COc1ccc(-n2ccnc2)cc1)Nc1cccc(F)c1	7	-3	-7	-1.9	i	i
COc1cccc(OCc2cc(C(=O)N(C)Cc3nccn3C)no2)c1	13	-2	-13	0.98	i	i
CC(C)(C)c1cc(C(=O)O)n(Cc2ccc(Cl)cc2Cl)n1	16	-26	-16	-1.3	i	i
Cc1cccc(NC(=O)CSCC(=O)Nc2ccccc2N2CCCC2)c1	0	-15	0	-4.3*	i	i
O=C(CCSc1nc(-c2ccc3c(c2)OCO3)cc(C(F)(F)F)n1)NCc1ccccc1	-75	-7	?	1.5	i	i
CCOc1ccccc1N(CC(=O)Nc1c(C)n(C)n(-c2ccccc2)c1=O)S(=O)(=O)c1ccccc1	71*	-32	-71	0.42	i	i
COc1ccc(OC)c(/C=N/N2CCN(c3ccc(Cl)cc3)CC2)c1	148*	-11	-148	0.78	i	i
N=c1c2c(-c3ccccc3)c(-c3ccccc3)n(Cc3ccco3)c2ncn1Cc1ccccc1	7	10	-7	-5.9*	i	100*
CCc1sc(N(C(=O)Cc2ccccc2)c2ccccc2)nc1-c1ccccc1	.	0	.	1.4	i	i
SMILES	SR-BI uptake up	DNA FID counter	SR-BI HDL uptake	Kir21 inh	TMEM16A act	ANO1 block
CCOc1ccc(-c2cc(C(=O)NCCCN3CCOCC3)c3ccccc3n2)cc1	-33	19	33	-0.93	i	i
O=C(Nc1ccc(Cl)cc1)N[C@@H]1c2c(ccc3ccccc23)OC[C@@H]1CO	-82	-4	82*	-0.52	i	i
COc1ccc2sc(-c3ccc(S(C)(=O)=O)cc3)c(C#CCO)c2c1	-66	.	66	.	i	.
Cc1cccc(N2C(=O)N3[C@H](c4ccc(Br)cc4)[C@@H]4C(=O)N(C(C)(C)C)C(=O)[C@@H]4[C@]3(C)C2=O)c1	60*	-28	-60	0.59	i	i
COc1cccc(CNc2cc(CSc3ccc(Cl)cc3)nc(C)n2)c1	9	-5	-9	-7.7*	i	100*
CCC1(C(=O)OC)NC(c2ccco2)C2C(=O)N(c3ccccc3)C(=O)C21 (configuration not stated)	49	-5	-49	-0.24	-4.8*	i
N#C/C(=C\c1ccc(Sc2ccc(Cl)cc2)o1)c1nc2ccccc2[nH]1	22	-5	-22	.	i	i
COC(=O)Cc1[nH]nc2c1C(c1ccc(O)c(OC)c1)C(C#N)=C(N)O2 (configuration not stated)	.	-5	.	1.3	i	i
CC[C@]12c3[nH]c4ccc(OC)cc4c3CCN1C(=O)C(CC(=O)NCc1ccco1)C[C@@H]2C(=O)N1CCN(C(=O)c2ccco2)CC1 (some centres not stated)	-14	.	14	.	.	.
CCC(=O)c1ccc(OCC(O)CN2CCN(S(=O)(=O)c3ccc(NC(C)=O)cc3)CC2)cc1 (configuration not stated)	-14	-12	14	0.66	i	i
CCCCn1nc(C(=O)N(C)CC(=O)Nc2ccc(F)c(F)c2F)ccc1=O	7	.	-7	.	i	.
CNC(=O)c1c(NC(=O)c2ccc(N3C(=O)CCC3=O)cc2)sc2c1CCCC2	-87	-17	87*	0.09	i	i
CCN(CC)S(=O)(=O)c1ccc(NC(=O)c2ccc(Cl)nc2)cc1	-76	-12	76*	-0.94	i	i
CC(C)c1ccc(C(=O)N(c2ccccn2)C(C)c2ccco2)cc1 (configuration not stated)	16	-26	-16	-0.39	i	i
Oc1ccccc1C=NN=Cc1ccccc1Cl	20	.	-20	.	i	.
CC(=O)C(/C=N/c1ncc(C(F)(F)F)cc1Cl)=C(\C)O	-4	-6	4	0.93	i	i
CCCN=C1N(CC)C[C@@H]2[C@@H]3C(=O)N(Cc4ccccc4)C(=O)[C@@H]3[C@](Cc3ccccc3)(C(=O)OC)N12	-1	.	1	.	i	.
CC(C)(C)OC(=O)NCC(=O)NNC(=O)C(C(=O)OCc1ccccc1)c1ccccc1 (configuration not stated)	-12	.	8	.	i	.
COc1ccc(C)cc1NC(=O)CCCNC(=O)Cn1cnc2sc(C)c(C)c2c1=O	-78	-37	78*	-0.12	i	i
COc1ccc(NC(=O)c2sc3nc(N4CCOCC4)c4c(c3c2N)CC(C)(C)OC4)cc1	-23	-25	23	0.67	i	i
CC(C)CCn1c(CN2CCOCC2)nc2c1c(=O)n(C)c(=O)n2C	20	-18	-20	-0.82	i	i

Screens deposited in PubChem by several laboratories.
